Measurements from ChEMBL document CHEMBL4152204, “Discovery of N-hydroxy-3-alkoxybenzamides as direct acid sphingomyelinase inhibitors using a ligand-based pharmacophore model” (Eur J Med Chem, 2018).
The source made the active and inactive calls. The rule behind the calls is not given here.

What was measured:
NIH3T3 [1] = assay: Cytoprotective activity against UV-induced apoptosis in mouse NIH/3T3 cells assessed as necrotic cells preincubated for 20 hrs followed by UV irradiation for 5 mins and measured after 24 hrs by flow cytometric analysis; format: functional, cell-based
Summary of the method: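 NIH3T3 cells grown in DMEM plus 10% FBS at 37 °C and 5% CO₂, seeded in 6-well plates and left overnight. Inhibitor (0–60 µM, DMSO solvent) added for 20 h. Medium replaced, then UV at peak 315 nm, 0.29 mW/cm² for 5 min. Cells kept with inhibitor 24 h more before flow cytometry by quadrant regions. Untreated, unirradiated cells served as control. Three independent experiments.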

NIH3T3 [2] = assay: Cytoprotective activity against UV-induced apoptosis in mouse NIH/3T3 cells assessed as early apoptotic cells at 10 uM preincubated for 20 hrs followed by UV irradiation for 5 mins and measured after 24 hrs by flow cytometric analysis (reference value: 79.5%); format: functional
NIH3T3 [3] = assay: Cytoprotective activity against UV-induced apoptosis in mouse NIH/3T3 cells assessed as late apoptotic cells at 10 uM preincubated for 20 hrs followed by UV irradiation for 5 mins and measured after 24 hrs by flow cytometric analysis (reference value: 6.4%); format: functional
NIH3T3 [4] = assay: Cytotoxicity against mouse NIH/3T3 cells after 24 hrs by MTT assay; format: cell-based; conditions: NIH3T3, 24 h
NIH3T3 [5] = assay: Cytoprotective activity against UV-induced apoptosis in mouse NIH/3T3 cells assessed as early apoptotic cells at 20 uM preincubated for 20 hrs followed by UV irradiation for 5 mins and measured after 24 hrs by flow cytometric analysis (reference value: 79.5%); format: functional
[6] = molecular target: T1, Sphingomyelin phosphodiesterase (Mus musculus) (UniProt Q04519); assay: Inhibition of acid sphingomyelinase in mouse NIH/3T3 cells assessed as increase in […] level at 10 uM after 20 hrs by LC-MS/MS analysis relative to control; format: cell-based; parameters: scale not given: the % may be the effect or the level left
T1 sequence (whole entry): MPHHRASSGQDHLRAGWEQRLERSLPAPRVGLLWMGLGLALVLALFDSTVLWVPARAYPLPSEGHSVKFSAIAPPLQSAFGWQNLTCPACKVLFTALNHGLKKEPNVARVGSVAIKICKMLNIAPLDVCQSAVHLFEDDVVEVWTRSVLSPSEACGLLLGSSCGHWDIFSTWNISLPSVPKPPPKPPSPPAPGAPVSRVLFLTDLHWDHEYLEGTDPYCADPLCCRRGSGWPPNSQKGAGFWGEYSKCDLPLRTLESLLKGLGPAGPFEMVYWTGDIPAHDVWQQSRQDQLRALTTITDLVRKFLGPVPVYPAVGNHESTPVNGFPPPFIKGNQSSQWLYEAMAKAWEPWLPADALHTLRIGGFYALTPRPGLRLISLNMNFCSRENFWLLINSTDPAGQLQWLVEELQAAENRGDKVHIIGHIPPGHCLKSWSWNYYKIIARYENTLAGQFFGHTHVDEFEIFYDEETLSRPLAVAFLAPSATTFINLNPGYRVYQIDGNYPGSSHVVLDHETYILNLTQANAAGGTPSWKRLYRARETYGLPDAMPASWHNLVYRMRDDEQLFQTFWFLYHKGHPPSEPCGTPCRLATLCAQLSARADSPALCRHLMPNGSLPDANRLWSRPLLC
Summary of the method: (§1)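 NIH3T3 cells in DMEM with 10% FBS, 37 °C, 5% CO₂; at 90% confluence given fresh medium plus inhibitor (5, 10, 20 µM) for 20 h; total ceramides and sphingomyelin quantified by LC-MS-MS versus untreated control; mean ± SD of three independent experiments, Student's t-test.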

NIH3T3 [7] = assay: Cytoprotective activity against UV-induced apoptosis in mouse NIH/3T3 cells assessed as early apoptotic cells at 40 uM preincubated for 20 hrs followed by UV irradiation for 5 mins and measured after 24 hrs by flow cytometric analysis (reference value: 79.5%); format: functional
[8] = molecular target: T2, Sphingomyelin phosphodiesterase 2 (Homo sapiens) (UniProt O60906); assay: Inhibition of neutral sphingomyelinase (unknown origin) assessed as reduction in NBD-ceramide release at 100 uM by TLC based fluorescence assay
T2 sequence (whole entry): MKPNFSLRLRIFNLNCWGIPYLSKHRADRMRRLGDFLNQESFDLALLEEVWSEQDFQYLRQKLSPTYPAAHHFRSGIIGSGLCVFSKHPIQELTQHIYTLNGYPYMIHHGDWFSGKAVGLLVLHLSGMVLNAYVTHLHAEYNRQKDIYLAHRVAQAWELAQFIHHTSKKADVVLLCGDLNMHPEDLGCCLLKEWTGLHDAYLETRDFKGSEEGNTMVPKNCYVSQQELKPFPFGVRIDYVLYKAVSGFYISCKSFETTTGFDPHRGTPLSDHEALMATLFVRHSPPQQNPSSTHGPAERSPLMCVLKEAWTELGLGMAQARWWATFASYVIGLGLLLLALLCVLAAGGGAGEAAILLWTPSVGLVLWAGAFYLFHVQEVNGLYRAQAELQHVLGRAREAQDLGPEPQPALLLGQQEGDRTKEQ

[9] = molecular target: T1, Sphingomyelin phosphodiesterase (Mus musculus); assay: Inhibition of acid sphingomyelinase in mouse NIH/3T3 cells assessed as ceramide levels at 5 uM after 20 hrs by LC-MS/MS analysis relative to control; format: cell-based; summary of the method: as §1
NIH3T3 [10] = assay: Inhibition of LPS-induced IL-6 production in mouse NIH/3T3 cells preincubated for 20 hrs followed by LPS-stimulation and measured after 6 hrs by ELISA; format: functional, cell-based
Summary of the method: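 NIH3T3 cells (DMEM, 10% FBS) seeded at 2*10⁵ per well overnight, inhibitor 20 h, then LPS to 50 ng/mL for a further 6 h; IL-6 or IL-8 measured by ELISA; compared with LPS-only and control groups.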

NIH3T3 [11] = assay: Cytoprotective activity against UV-induced apoptosis in mouse NIH/3T3 cells assessed as necrotic cells at 60 uM preincubated for 20 hrs followed by UV irradiation for 5 mins and measured after 24 hrs by flow cytometric analysis (reference value: 1.5%); format: functional
[12] = molecular target: T1, Sphingomyelin phosphodiesterase (Mus musculus); assay: Inhibition of acid sphingomyelinase in mouse NIH/3T3 cells assessed as ceramide levels at 20 uM after 20 hrs by LC-MS/MS analysis relative to control; format: cell-based; summary of the method: as §1
NIH3T3 [13] = assay: Cytoprotective activity against UV-induced apoptosis in mouse NIH/3T3 cells assessed as viable cells at 40 uM preincubated for 20 hrs followed by UV irradiation for 5 mins and measured after 24 hrs by flow cytometric analysis (reference value: 12.6%); format: functional; conditions: NIH3T3, light or radiation study, read-out: Activity

- Activity [6]: 36.4%
- inhibition [8]: inactive
- inhibition [9]: 26.1%
- inhibition [12]: 42.6%
SMILES: CCCCCCCCCCOc1cc(C(=O)NO)ccc1OC
- Activity (NIH3T3 [1]): Dose-dependent effect
- Activity (NIH3T3 [2]): 42.1%
- Activity (NIH3T3 [3]): 11%
- IC50 (NIH3T3 [4]): 51.4 µM
- Activity (NIH3T3 [5]): 36.8%
- Activity (NIH3T3 [7]): 41.1%
- inhibition (NIH3T3 [10]): Dose-dependent effect
- Activity (NIH3T3 [11]): 0.6%
- viability at 40 µM (NIH3T3 [13]): 50.9%
